SENP6 block = inhibitors of human SENP6 protease; inhibition, % at 10 µM; 1.8% of 330,000 active; Recombinant SENP6 catalytic domain, aminoluciferin luminescence; Q9GZR1; AID 2599;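 active means inhibition above about 50% at the single tested dose, limit read from the data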;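 further: plate controls were DMSO wells with enzyme for no effect and DMSO wells lacking enzyme for full effect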
Platelet DG rel = platelet dense granule release activity | inhibition, %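 (compounds screened at 7.5 µM in platelet-rich plasma)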 | 0.22% of 300,000 active | AID 1663 | human platelet-rich plasma, SFLLRN dense granule ATP release, luminescence;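 active means mean replicate score, as percent of positive control, at or above 50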
SENP8 block-1 = inhibitors of human SENP8 protease; purified SENP8, Z-RLRGG-aminoluciferin cleavage, luminescence; inhibition, % at 10 µM; 1.2% of 330,000 active; in the data active means inhibition above about 50%
Target sequence (Q96LD8 whole entry, looked up): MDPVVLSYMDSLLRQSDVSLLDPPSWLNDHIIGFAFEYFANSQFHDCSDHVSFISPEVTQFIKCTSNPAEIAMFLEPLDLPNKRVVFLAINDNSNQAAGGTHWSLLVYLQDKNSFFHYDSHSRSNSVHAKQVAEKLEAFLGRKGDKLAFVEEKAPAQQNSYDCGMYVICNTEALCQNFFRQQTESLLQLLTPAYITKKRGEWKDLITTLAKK
SENP1 inh = inhibitors of human SENP1 SUMO protease catalytic domain; Q9P0U3; recombinant SENP1 catalytic domain, CyPet-SUMO1-YPet FRET cleavage; inhibition, % at 10 µM; 0.21% of 360,000 active;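 active means inhibition at least 30% at 10 µM, raw YFP signal under a set limit, fluorescence ratio 0.5 to 1.5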;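 further: 0% = enzyme with DMSO and 100% = no enzyme wells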
Target sequence (Q9P0U3 419-644 limits assumed): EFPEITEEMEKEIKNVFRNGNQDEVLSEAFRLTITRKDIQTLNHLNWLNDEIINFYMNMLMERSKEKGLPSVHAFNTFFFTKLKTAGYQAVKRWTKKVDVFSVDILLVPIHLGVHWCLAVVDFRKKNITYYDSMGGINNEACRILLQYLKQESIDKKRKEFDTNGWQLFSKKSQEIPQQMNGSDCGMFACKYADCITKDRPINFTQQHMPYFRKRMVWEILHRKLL
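Material – human SENP1 catalytic domain · Input – SENP1 enzyme, 20 pM final · Compound dosing – single concentration of 10 µM compound, 0.5% DMSO final · Timing – enzyme reaction for 50 min at room temperature, dark · Measured by – FRET fluorescence in CFP and YFP emission channels · Control set – no-enzyme wells low, DMSO-plus-enzyme wells high control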
SENP8 block-2 = blocks human SENP8 cleavage of Nedd8 substrate | Q96LD8 | recombinant SENP8, Nedd8 substrate fluorescence | inhibition, % at 20 µM | 0.64% of 360,000 active; in the data active means inhibition mostly above about 40%, no sharp cut-off; inactive means mostly below about 27%
SENP7 block = SENP7 protease inhibition | Q9BQF6 | recombinant SENP7, Z-RLRGG-aminoluciferin luminescence, 40 min | inhibition, % at 5 µM | 1.5% of 330,000 active;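 active means inhibition above about 50% at the single test dose, limit read from the data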;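 further: plate controls were DMSO with enzyme for no effect and no enzyme buffer wells for full effect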
SENP8 conf = confirmation of human SENP8 protease inhibitors; shares compounds with SENP7 block; Recombinant SENP8, Z-RLRGG-aminoluciferin luminescence, 60 min; inhibition, % at 12.5 µM; 40% of 6,200 active;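 active means mean inhibition across replicates above about 50%, limit read from the data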
SENP6 confirm = human SENP6 inhibition, confirmed; 58% of 6,200 active; AID 488915; shares compounds with SENP7 block; inhibition, % at 12.5 µM; recombinant SENP6, Z-RLRGG-aminoluciferin luminescence
SENP7 conf = human SENP7 inhibition, confirmed; 69% of 6,200 active; AID 488917; recombinant SENP7, Z-RLRGG-aminoluciferin luminescence, 40 min; shares compounds with SENP7 block; inhibition, % at 12.5 µM
Casp3 select = selectivity test for SENP inhibitors: human caspase-3 inhibition; shares compounds with SENP7 block; purified caspase-3, Z-DEVD-aminoluciferin luminescence, 60 min; inhibition, % at 12.5 µM; 60% of 6,200 active;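 active means mean inhibition above about 50%, limit read from the data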;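 further: plate controls were enzyme with DMSO for no effect and wells without caspase-3 for full effect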
Luc interf = interferes with luciferase luminescence in SENP counter-screen | AID 488919 | 39% of 6,200 active | shares compounds with SENP7 block | inhibition, % at 12.5 µM | Pre-incubated SENP8/Z-RLRGG-aminoluciferin, luciferase luminescence interference;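 active means mean inhibition above about 50% when retested at one dose, limit read from the data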;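 further: plate controls were DMSO wells with completed reaction for no effect and substrate without enzyme for full effect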
The depositor's hits bear a star; / = no result shown. A selection: hits, their analogues and other compounds. The true share with any hit is near 2.6%.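 How the source made its calls, unless noted: active means mean inhibition above about 50% in the one-dose retest (limit read from the data); inactive means the rest.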

SMILES	SENP6 block	Platelet DG rel	SENP8 block-1	SENP1 inh	SENP8 block-2	SENP7 block	SENP8 conf	SENP6 confirm	SENP7 conf	Casp3 select	Luc interf
Cc1ccc(C2C3=C(CC(C)(C)CC3=O)NC3=C2C(=O)CC(C)(C)C3)o1	14	3	7	-24	-40	5	/	/	/	/	/
CCSC1=N/C(=C\c2ccc3c(c2)OCO3)C(=O)S1	-4	-2	-7	-118	-11	1	/	/	/	/	/
Cc1cc(NC(=O)c2sc3ccccc3c2O)no1	89*	-1	75*	-126	-370	73*	86*	85*	98*	92*	65*
COc1ccccc1NC(=O)COC(=O)c1ccc([N+](=O)[O-])s1	91*	-10	72*	6	22	51*	75*	85*	37	5	-14
COc1cccc(C(=O)Nc2nc(C)cs2)c1	52*	-2	17	3	15	42	31	32	72*	69*	50*
O=C(Nc1nc2c(s1)C(=O)CCC2)c1ccccc1	97*	-10	95*	1	-29	97*	97*	98*	101*	97*	96*
O=C(O)C1CC(c2ccccc2)=NO1 (centres undefined)	0	-5	1	3	5	95*	6	7	8	2	2
CC(c1ccon1)N(C)C(=O)CCc1nnc(CCCCc2ccccc2)o1 (centres undefined)	-3	2	-1	1	29	7	/	/	/	/	/
CN(C)c1ccc(NC(=O)c2ccc([N+](=O)[O-])cc2Cl)cc1	25	-3	-1	5	11	5	/	/	/	/	/
CCCc1[nH]n(-c2ccc([N+](=O)[O-])cc2)c(=O)c1C=NCCN1CCNCC1	92*	1	84*	/	/	87*	78*	50*	57*	85*	69*
O=C(Nc1nc2ccccc2[nH]1)c1cccc(F)c1	91*	10	82*	0	-4	91*	8	84*	98*	92*	33
C/C(=N\Nc1nc2ccccc2s1)c1cccs1	60*	3	75*	5	-19	84*	92*	91*	98*	60*	30
NC(N)=NC1=NC(=O)C(Cc2ccccc2)S1 (centres undefined)	1	-5	-3	0	24	2	/	/	/	/	/
Clc1ccc(Cn2ncc3c(N4CCCCC4)ncnc32)cc1	-16	-19	4	-5	8	7	/	/	/	/	/
O=C(Nc1cccc(C(=O)O)c1)Nc1ccccc1Cl	95*	10	93*	1	-3	97*	98*	98*	103*	96*	75*
Cc1ccc(C(=O)NNC(=O)C2CSC3(C)CCC(=O)N23)cc1 (centres undefined)	-8	-7	-3	1	10	-2	/	/	/	/	/
O=c1c2ccccc2cnn1CCOc1cccc(Br)c1	74*	-6	60*	4	8	58*	55*	68*	86*	58*	6
O=C(Nc1cccc(-c2ccc(N3CCCCC3)nn2)c1)c1ccc(Br)o1	89*	17	76*	-3	-42	83*	73*	79*	94*	82*	60*
COc1ccc(C(=O)Nc2cc(Cl)ccc2OC(=O)c2ccc(OC)cc2)cc1	57*	2	33	3	4	55*	11	12	35	54*	16
O=[N+]([O-])c1ccc(/C=N/Nc2ccccn2)cc1	-12	1	-18	22	30	15	/	/	/	/	/
Cc1ccc(NC(=O)c2scc3c2CCCC3)cc1	91*	-9	2	0	8	85*	-10	-7	19	8	31
CCC(=O)Nc1nnc(-c2ccccn2)o1	-2	-10	6	0	-80	8	/	/	/	/	/
Cc1ccc(NC(=S)NCc2ccc3[nH]c4c(c3c2)CCCC4)cc1	-12	4	-6	-26	-10	-14	/	/	/	/	/
COc1ccc(C(=O)OCC(=O)Nc2ncc([N+](=O)[O-])s2)cc1OC	3	/	11	-14	14	8	/	/	/	/	/
Cc1cccc(-c2nnc(-c3ccccc3)o2)c1	88*	1	74*	-1	5	86*	4	86*	98*	82*	66*
SMILES	SENP6 block	Platelet DG rel	SENP8 block-1	SENP1 inh	SENP8 block-2	SENP7 block	SENP8 conf	SENP6 confirm	SENP7 conf	Casp3 select	Luc interf
Cc1cc(C(=O)COC(=O)c2ccc(F)cc2F)c(C)n1C1CC1	64*	/	50	1	12	43	-1	-14	33	14	-3
C=C(Cl)COc1ccc2c(CC)cc(=O)oc2c1	-18	/	-20	-2	-129	57*	6	6	6	3	0
O=C1C(Cl)=C(N2CCCCC2)C(=O)C(Cl)=C1c1cnc(N2CCCCC2)s1	12	10	11	-22	-19	8	/	/	/	/	/
O=C1c2ccccc2-c2nnc(-c3ccc(F)cc3)cc21	83*	28	90*	3	42*	99*	86*	84*	82*	44	1
Cc1ccnc(NS(=O)(=O)c2ccc(CC(C)C)cc2)c1	-52	10	-6	1	-174	-1	/	/	/	/	/
CCOC(=O)Cc1csc(NC(=O)c2cc3ccccc3o2)n1	10	5	18	1	-23	29	/	/	/	/	/
Cc1cccc(NC(=O)COc2cccc3c2CCN(C)C3=O)c1	27	-10	-7	2	0	5	/	/	/	/	/
Cc1cccc(NC(=O)C2CCN(S(=O)(=O)c3ccc4c(c3)NC(=O)CO4)CC2)c1	3	6	-11	0	12	12	/	/	/	/	/
CN(C)S(=O)(=O)Oc1ccc(C(=O)Nc2ccc([N+](=O)[O-])cc2)cc1	-3	3	-3	1	22	6	/	/	/	/	/
Cn1cccc1C(=O)NCCc1ccc(Cl)cc1	62*	2	44	0	-2	55*	50	46	82*	72*	58*
O=C(N/N=C/c1ccccc1OC(=O)N1CCOCC1)c1cccs1	-4	2	-12	-1	3	-1	/	/	/	/	/
CCN(Cc1ccccc1)S(=O)(=O)c1ccc(C(=O)N(CCCN(C)C)c2nc3cc(C)cc(C)c3s2)cc1	-8	4	-4	2	14	1	/	/	/	/	/

Assay outcomes (PubChem BioAssay)
